# Data from ChEMBL document CHEMBL2424622, “Development of amino-pyrimidine inhibitors of c-Jun N-terminal kinase (JNK): kinase profiling guided optimization of a 1,2,3-benzotriazole lead” (Bioorg Med Chem Lett, 2013).
# Key:
# [1] = molecular target: Serine/threonine-protein kinase 26 (Homo sapiens) (UniProt Q9P289); test: Competitive binding affinity to MST4 (unknown origin) at 10 uM in presence of ATP relative to control
# [2] = molecular target: T1, MAP/microtubule affinity-regulating kinase 4 (Homo sapiens) (UniProt Q96L34); test: Competitive binding affinity to MARK4 (unknown origin) at 10 uM in presence of ATP relative to control
# T1 sequence (whole entry): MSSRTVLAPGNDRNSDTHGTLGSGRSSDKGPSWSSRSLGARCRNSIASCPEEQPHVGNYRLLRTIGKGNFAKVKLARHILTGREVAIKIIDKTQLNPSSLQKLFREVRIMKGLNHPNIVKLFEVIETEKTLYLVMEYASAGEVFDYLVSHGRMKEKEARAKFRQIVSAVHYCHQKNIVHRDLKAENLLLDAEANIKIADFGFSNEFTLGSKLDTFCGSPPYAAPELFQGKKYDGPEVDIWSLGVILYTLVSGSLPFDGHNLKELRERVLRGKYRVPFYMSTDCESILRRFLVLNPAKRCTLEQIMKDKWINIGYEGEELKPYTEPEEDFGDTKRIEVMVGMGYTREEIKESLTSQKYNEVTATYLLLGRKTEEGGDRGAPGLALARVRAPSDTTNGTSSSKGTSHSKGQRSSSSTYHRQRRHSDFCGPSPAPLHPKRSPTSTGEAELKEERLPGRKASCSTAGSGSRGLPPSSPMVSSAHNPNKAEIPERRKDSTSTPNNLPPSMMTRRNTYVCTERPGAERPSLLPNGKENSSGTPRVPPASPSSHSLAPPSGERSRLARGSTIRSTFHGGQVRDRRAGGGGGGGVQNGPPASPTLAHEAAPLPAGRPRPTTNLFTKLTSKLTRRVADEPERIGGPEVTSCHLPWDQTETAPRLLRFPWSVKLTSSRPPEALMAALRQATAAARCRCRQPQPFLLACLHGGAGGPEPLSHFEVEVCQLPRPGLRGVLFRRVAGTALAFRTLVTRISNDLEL
# Procedure, shortened: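 In vitro ATP-site competition binding assay across a diverse panel of 128 kinases, with compound tested at a single concentration. Kinase selectivity scores (S15) were calculated from the panel profiles.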
# [3] = molecular target: T2, Serine/threonine-protein kinase DCLK2 (Homo sapiens) (UniProt Q8N568); test: Competitive binding affinity to DCAMKL2 (unknown origin) at 10 uM in presence of ATP relative to control
# T2 sequence (whole entry): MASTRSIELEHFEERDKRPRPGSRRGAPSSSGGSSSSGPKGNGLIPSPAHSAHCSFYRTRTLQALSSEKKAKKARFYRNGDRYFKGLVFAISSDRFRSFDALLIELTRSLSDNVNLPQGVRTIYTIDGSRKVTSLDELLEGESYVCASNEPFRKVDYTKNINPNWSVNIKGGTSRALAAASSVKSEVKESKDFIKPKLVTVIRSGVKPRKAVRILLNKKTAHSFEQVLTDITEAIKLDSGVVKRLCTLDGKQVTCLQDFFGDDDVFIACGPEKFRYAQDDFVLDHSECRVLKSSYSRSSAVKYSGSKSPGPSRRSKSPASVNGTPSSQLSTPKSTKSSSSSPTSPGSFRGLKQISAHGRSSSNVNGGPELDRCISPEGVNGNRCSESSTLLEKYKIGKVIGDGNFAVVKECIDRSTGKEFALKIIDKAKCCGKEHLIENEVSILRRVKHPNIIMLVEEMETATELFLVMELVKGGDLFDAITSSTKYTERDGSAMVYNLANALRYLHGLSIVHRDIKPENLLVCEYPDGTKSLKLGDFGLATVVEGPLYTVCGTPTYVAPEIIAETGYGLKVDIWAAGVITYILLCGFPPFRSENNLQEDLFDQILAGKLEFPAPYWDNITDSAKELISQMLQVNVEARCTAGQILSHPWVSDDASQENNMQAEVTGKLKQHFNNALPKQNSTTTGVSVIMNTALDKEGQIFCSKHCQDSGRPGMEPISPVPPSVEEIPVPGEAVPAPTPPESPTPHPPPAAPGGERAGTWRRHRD
# [4] = molecular target: T3, MAP kinase-activated protein kinase 5 (Homo sapiens) (UniProt Q8IW41); test: Competitive binding affinity to MAPKAPK5 (unknown origin) at 10 uM in presence of ATP relative to control
# T3 sequence (whole entry): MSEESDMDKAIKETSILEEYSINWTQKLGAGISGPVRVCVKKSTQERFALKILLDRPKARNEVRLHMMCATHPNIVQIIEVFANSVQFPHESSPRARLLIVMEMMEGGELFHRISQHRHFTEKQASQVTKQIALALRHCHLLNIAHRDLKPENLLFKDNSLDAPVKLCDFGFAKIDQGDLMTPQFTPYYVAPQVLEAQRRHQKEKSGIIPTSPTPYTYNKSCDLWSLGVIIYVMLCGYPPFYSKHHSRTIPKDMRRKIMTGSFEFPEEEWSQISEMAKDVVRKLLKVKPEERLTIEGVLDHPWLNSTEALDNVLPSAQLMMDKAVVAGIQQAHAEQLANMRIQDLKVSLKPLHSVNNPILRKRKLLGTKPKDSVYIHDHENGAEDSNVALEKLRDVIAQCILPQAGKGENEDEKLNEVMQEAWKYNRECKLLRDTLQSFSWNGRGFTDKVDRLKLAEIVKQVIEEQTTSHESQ
# [5] = molecular target: T4, Serine/threonine-protein kinase Nek5 (Homo sapiens) (UniProt Q6P3R8); test: Competitive binding affinity to NEK5 (unknown origin) at 10 uM in presence of ATP relative to control
# T4 sequence (whole entry): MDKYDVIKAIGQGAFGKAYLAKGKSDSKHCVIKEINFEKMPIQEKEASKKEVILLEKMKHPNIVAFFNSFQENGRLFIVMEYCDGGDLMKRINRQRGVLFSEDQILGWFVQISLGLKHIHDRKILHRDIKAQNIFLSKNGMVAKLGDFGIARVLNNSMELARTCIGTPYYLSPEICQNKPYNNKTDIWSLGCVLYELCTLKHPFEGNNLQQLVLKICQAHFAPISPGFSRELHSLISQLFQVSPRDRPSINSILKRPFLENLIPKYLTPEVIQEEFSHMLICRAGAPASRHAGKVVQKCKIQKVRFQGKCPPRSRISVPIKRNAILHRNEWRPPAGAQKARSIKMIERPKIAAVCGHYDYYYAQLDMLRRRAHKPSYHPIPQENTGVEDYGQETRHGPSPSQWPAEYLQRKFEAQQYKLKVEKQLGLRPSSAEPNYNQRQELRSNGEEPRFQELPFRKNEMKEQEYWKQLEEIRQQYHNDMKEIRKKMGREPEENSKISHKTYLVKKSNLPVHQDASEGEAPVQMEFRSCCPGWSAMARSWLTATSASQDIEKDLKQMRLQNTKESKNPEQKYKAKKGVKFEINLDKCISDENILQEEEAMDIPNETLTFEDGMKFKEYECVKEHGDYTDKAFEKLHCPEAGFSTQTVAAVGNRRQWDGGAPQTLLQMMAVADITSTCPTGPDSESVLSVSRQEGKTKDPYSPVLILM
# Sequence of Serine/threonine-protein kinase 26 (Homo sapiens) (Q9P289 2-416 limits assumed): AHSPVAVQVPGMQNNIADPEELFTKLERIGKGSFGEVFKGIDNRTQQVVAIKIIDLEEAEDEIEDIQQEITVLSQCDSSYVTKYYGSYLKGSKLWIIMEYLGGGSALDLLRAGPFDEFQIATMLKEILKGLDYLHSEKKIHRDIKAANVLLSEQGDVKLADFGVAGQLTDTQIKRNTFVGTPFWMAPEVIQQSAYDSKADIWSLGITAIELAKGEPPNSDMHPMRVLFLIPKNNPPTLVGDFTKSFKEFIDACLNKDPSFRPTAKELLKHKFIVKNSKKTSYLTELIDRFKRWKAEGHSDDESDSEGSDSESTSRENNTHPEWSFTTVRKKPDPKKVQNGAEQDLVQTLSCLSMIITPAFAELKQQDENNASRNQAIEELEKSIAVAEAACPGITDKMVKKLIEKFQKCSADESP
SMILES,inhibition [1] [%],inhibition [2] [%],inhibition [3] [%],inhibition [4] [%],inhibition [5] [%]
O[C@H]1CC[C@H](Nc2nccc(-n3ccc4ccccc43)n2)CC1,80,< 50,< 50,< 50,< 50
O[C@H]1CC[C@H](Nc2nccc(-n3ncc4ccccc43)n2)CC1,76,< 50,< 50,< 50,71
CS(=O)(=O)CCCOc1cccc2c1ccn2-c1ccnc(N[C@H]2CC[C@H](C(=O)N3CCC(O)CC3)CC2)n1,–,–,–,–,> 85

# Next, values leading:
inhibition [1] [%],inhibition [2] [%],inhibition [3] [%],inhibition [4] [%],inhibition [5] [%],SMILES
94,67,–,–,–,O[C@H]1CC[C@H](Nc2nccc(-c3n[nH]c4ccccc34)n2)CC1
79,< 50,< 50,< 50,95,O[C@H]1CC[C@H](Nc2nccc(-n3nnc4ccccc43)n2)CC1
